Shown are actives, neighbours in structure and some others; about 1.9% of the full set was active somewhere.
PLCb3 inh: inhibitors of human phospholipase C beta3 | AID 720704 | actives 0.18% (n = 370,000) | Q01970 | Purified PLC-beta3, fluorogenic substrate, fluorescence | inhibition, % at 12.2 µM; in the data active = inhibition above about 11%;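 note: 0% = median of compound wells on plate and 100% = full blocker control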
proCasp7 act: counter-screen for procaspase-3 activators: activators of human procaspase-7; P55210; recombinant procaspase-7, Ac-DEVD-pNA absorbance 405 nm; D23A/D198A/D206A triple mutant, cannot self-cleave; scale: DMSO 0, 5 µM enzyme 100; activation, % at 8.5 µM; actives 0.093% (n = 330,000); AID 463210;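 active = percent activation above the screen-wide mean plus 3 SD, cut at about 25% in these data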
Target sequence (P55210 whole entry D23A/D198A/D206A): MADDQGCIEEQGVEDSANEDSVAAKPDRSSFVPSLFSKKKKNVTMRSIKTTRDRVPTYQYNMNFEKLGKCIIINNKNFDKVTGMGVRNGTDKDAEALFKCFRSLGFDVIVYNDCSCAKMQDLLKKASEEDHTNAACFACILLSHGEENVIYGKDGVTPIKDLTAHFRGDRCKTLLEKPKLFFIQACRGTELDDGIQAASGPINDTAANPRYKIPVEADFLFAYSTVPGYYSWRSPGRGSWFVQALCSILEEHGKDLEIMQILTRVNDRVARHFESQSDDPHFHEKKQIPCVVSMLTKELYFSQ
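buffer or medium = Zinc-free HEPES/NaCl buffer, pH 7.4 | material = Procaspase-7 triple mutant (PC-7 D3A) | input = 2 µM procaspase-7 mutant as dispensed | signal = Epi-absorbance of released pNA at 405 nm, two timepoints | timing = 1 h preincubation, 2 h reaction | replicates = singlicate compound testing | evaluation = % activation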
PLC-gamma1 inh: PLC-gamma1 (human) inhibition, primary screen | P19174 | inhibition, % at 12.2 µM | purified PLC-gamma1, fluorogenic substrate, fluorescence | actives 0.84% (n = 370,000)
procasp3 activ: procaspase-3 (human) activation. P42574. recombinant procaspase-3 D3A, Ac-DEVD-pNA absorbance 405 nm. activation, % at 8.5 µM. actives 0.11% (n = 330,000). AID 463141;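 active = activation above the mean of all tested compounds plus 3 SD, cut at about 21% in these data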;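 note: 0% = DMSO alone and 100% = DMSO wells spiked with extra 5 µM PC-3 D3A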
Target sequence (P42574 whole entry D9A/D28A/D175A): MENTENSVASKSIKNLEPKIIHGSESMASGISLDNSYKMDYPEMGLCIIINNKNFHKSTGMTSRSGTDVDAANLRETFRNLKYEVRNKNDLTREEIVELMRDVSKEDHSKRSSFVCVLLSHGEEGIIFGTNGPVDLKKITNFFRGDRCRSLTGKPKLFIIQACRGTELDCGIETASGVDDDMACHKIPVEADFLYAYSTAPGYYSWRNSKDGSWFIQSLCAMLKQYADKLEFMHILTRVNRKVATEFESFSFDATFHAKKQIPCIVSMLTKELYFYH
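Test system: Procaspase-3 D3A mutant, all three cleavage aspartates alanine | Dosing: Single dose, 8.5 µM nominal compound, 0.8% DMSO | Schedule: 1 h preincubation, 2 h reaction | Technique: 405 nm absorbance of p-nitroaniline, reads at 0 and 120 min | Repeats: One well per compound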
HGIII-sPLA2 inh: Blocks human group III sPLA2 activity. Q9NZ20. inhibition, % at 12.2 µM. AID 743126. QFRET BODIPY PC-A2 liposome hydrolysis, fluorescence. actives 0.56% (n = 370,000);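 active = inhibition above mean plus 3 SD of compounds lying within the high and low control bounds, cut at about 19% in these data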;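 note: 0% = median of test compound wells and 100% = no enzyme DMSO wells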
Arrestin-AP2 inh: human beta-arrestin and AP2 interaction inhibition | FITC-arrestin peptide / GST-AP2 beads, flow cytometry; AP2 beta2 appendage carries R879A mutation | inhibition, % at 10 µM | actives 0.31% (n = 340,000) | AID 504490;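 active = inhibition above a set limit, near 3 SD of compounds lacking own fluorescence, cut at about 54% in these data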;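 note: plate controls were DMSO wells for no effect and 5 µM unlabelled arrestin peptide for full effect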
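Test system: GST-tagged AP2 beta2-adaptin appendage (R879A) on 4 µm glutathione beads; also added: fluorescein-tagged arrestin peptide at 50 nM final; timing: 12 min plus 1 h, RT; signal: flow cytometry, FL1 (488/535 nm); read-out: percent drop in bead-associated FITC signal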
PLCg1 ctr: PLC-gamma1 inhibition, counter-screen for PLC-beta3 hits; shares compounds with PLC-gamma1 inh; purified PLC-gamma1, fluorogenic substrate, fluorescence; inhibition, % at 12.3 µM; actives 3.1% (n = 3,300); AID 743258
PLCb3 confirm: human PLC-beta3 inhibition, confirmation; shares compounds with PLC-gamma1 inh; purified PLC-beta3, fluorogenic substrate fluorescence; inhibition, % at 12.3 µM; actives 1% (n = 3,300); AID 743261; in the data active = inhibition above about 11%
* marks the source's active call; other numbers are inactive results; / = no result shown. Cut-off read from the data, not from the text of the source, unless noted: active = inhibition above about 9.5%; inactive = the rest.

SMILES	PLCb3 inh	proCasp7 act	PLC-gamma1 inh	procasp3 activ	HGIII-sPLA2 inh	Arrestin-AP2 inh	PLCg1 ctr	PLCb3 confirm
CSCC[C@H](NC(=O)CCn1nnc2ccccc2c1=O)C(=O)O	12*	5	11*	4	6	13	6	8
Nc1[nH]c(C(=O)c2ccccc2)c(-c2ccc(Br)cc2)c1C(=O)NCCCN1CCOCC1	-11	/	-8	/	4	/	/	/
COC(=O)c1cc(S(=O)(=O)NCCCN2CCCC2=O)cn1C	-7	2	1	4	3	-15	/	/
O=C(NCC1CCCO1)C1CCN(S(=O)(=O)c2cc(Cl)ccc2Cl)CC1 (stereo not given)	4	-5	12*	2	7	-6	0	3
CCOC(=O)C1(Cc2ccccc2C)CCCN(C(=O)CCc2cccnc2)C1 (stereo not given)	-3	-1	-2	-7	2	13	/	/
Nc1cc(=O)[nH]c(SCC(=O)Nc2cc(S(=O)(=O)N3CCOCC3)ccc2Cl)n1	2	2	0	5	-3	4	/	/
Cc1cc(NC(=O)CN2CCN(C/C=C/c3ccccc3)CC2)c([N+](=O)[O-])cc1C	0	1	9.5*	2	6	2	-3	-3
O=C(NCCc1ccc(Cl)cc1Cl)c1cncc(Br)c1	0	2	11*	0	8	-5	-6	-2
COc1ccc(S(=O)(=O)N(C)C)cc1NC(=O)[C@H](Cc1ccccc1)N1C(=O)c2ccccc2C1=O	5	-4	9.8*	9	-13	2	1	4
Clc1ccccc1COc1ccc(/C=N/n2cnnc2)cc1	4	1	1	6	-13	0	/	/
CC(=O)Nc1ccc(SCC(=O)N(C)CC(=O)Nc2ccccc2Cl)cc1	-3	-19	0	-7	1	13	/	/
CC(C)CN(C(=O)COC(=O)Cc1n[nH]c(=O)c2ccccc12)C1CCS(=O)(=O)C1 (stereo not given)	2	7	12*	5	2	-10	-7	-2
CCOc1ccc(S(=O)(=O)N(C)c2ccc(OCC(=O)N3CCOCC3)cc2)cc1	3	14	9.8*	0	-6	28	-5	-1
Cc1cccc(NC(=O)Cn2c(=O)n(CCc3c[nH]c4ccccc34)c(=O)c3cccnc32)c1	5	1	11*	1	-85	/	0	1
O=C(NNC(=O)c1ccc2ccccc2c1O)c1cccs1	-10	-5	-2	6	7	34	/	/
C/C(=N\N=C1\NC(=O)CS1)c1cccs1	6	6	13*	8	10	45	2	3
CC1=CC(=O)C(C(C)C)=CC1=NC(=O)c1ccc(C)cc1	11*	3	11*	-6	-4	-6	0	2
CCn1c(-c2ccc(Cl)cc2)n[nH]c1=S	-7	0	-2	-14	12	10	/	/
C[C@H](CO)N1C[C@H](C)[C@@H](CN(C)S(=O)(=O)c2cn(C)cn2)Oc2c(NS(=O)(=O)c3ccc(F)cc3)cccc2C1=O	5	-3	1	5	4	28	/	/
Cc1sc2nc(C3CC3)nc(NCCNS(=O)(=O)c3ccccc3)c2c1C	6	6	9.6*	2	-18	3	-2	0
O=C1/C(=C/C=C/c2ccco2)SC(=S)N1c1ccc(O)cc1	-8	-23	22*	-13	-10	34	-9	-23
C[C@@H]1CN([C@@H](C)CO)C(=O)CCCn2nncc2CO[C@@H]1CN(C)C(=O)Nc1ccc(-c2cccs2)cc1	-28	/	-20	/	-11	/	/	/
Cc1ccc(/C=C2/C(=O)c3ccc(C(=O)O)cc3C2=O)o1	-5	/	19*	/	-4	3	-3	-13
O=C(O)c1ccc(N2CCCCCC2)c(N2C(=O)c3ccccc3C2=O)c1	6	-1	14*	3	0	-2	-6	-5
O=C(CN1C(=O)NC2(CCCCCCC2)C1=O)NCc1ccc(Cl)cc1	-4	10	12*	4	2	-12	-5	-3
SMILES	PLCb3 inh	proCasp7 act	PLC-gamma1 inh	procasp3 activ	HGIII-sPLA2 inh	Arrestin-AP2 inh	PLCg1 ctr	PLCb3 confirm
CN1CCN(CCC(=O)N/N=C/c2ccccn2)CC1	3	2	10*	7	4	2	4	-5
COc1cccc(COC(=O)C2CCN(S(=O)(=O)c3ccc(C)cc3C)CC2)c1OC	-4	-1	4	2	-21	21	/	/
O=C(O)C[C@H]1c2cc(F)ccc2S(=O)(=O)N1C1CCCCC1	1	3	4	4	5	-2	/	/
COC(=O)[C@]12CCCCC=C1N(Cc1ccc(OC)cc1)C(=O)[C@@H]2CC(=O)NCc1cccs1	0	/	1	/	-1	/	/	/
COc1ccc(Cn2nnnc2C(C(C)C)N2CCN(c3ccccc3OC)CC2)cc1 (stereo not given)	6	9	11*	2	9	-3	1	3
O=C(Nc1nc2ccccc2[nH]1)c1cccc([N+](=O)[O-])c1	3	3	1	0	11	24	/	/
Cc1ccc(C(=O)OCC(=O)Nc2ccccc2C(F)(F)F)cc1S(=O)(=O)N1CCOCC1	11*	-1	6	7	12	21	-6	-3
O=C(O)c1ccc(C#Cc2cccc(F)c2)cn1	-1	/	-1	/	10	/	/	/
O=C(NNC(=O)c1cccc2ccccc12)c1ccc(Br)cc1	-3	/	1	/	-18	11	/	/
CC(C)Oc1ccc(C(=O)Nc2ccc([N+](=O)[O-])cc2)cc1	0	5	10*	6	12	1	-3	-1
Cc1cccc(N2CCN(C(C(=O)NCc3ccccc3)c3ccc(C(F)(F)F)cc3)CC2)c1C (stereo not given)	4	/	0	/	0	/	/	/
COCCn1c(SCC(=O)OC(C)C)nnc1-c1ccccc1	8	11	12*	6	5	-2	-3	0
Cn1nc(C(=O)Nc2nc(-c3ccc(F)cc3)cs2)ccc1=O	-5	3	4	0	-6	9	/	/

Source: PubChem (several laboratories)
